Data published in ChEMBL document CHEMBL1128292, “Discovery of a novel series of orally active non-peptide endothelin-A (ETA) receptor-selective antagonists” (J Med Chem, 1995).

How the values were obtained:
Endothelin-1 receptor = biological target: T1, Endothelin-1 receptor (Homo sapiens, UniProt P25101); assay: Antagonistic activity against human Endothelin A receptor expressed in LtK; type: functional
T1 sequence (P25101 whole entry): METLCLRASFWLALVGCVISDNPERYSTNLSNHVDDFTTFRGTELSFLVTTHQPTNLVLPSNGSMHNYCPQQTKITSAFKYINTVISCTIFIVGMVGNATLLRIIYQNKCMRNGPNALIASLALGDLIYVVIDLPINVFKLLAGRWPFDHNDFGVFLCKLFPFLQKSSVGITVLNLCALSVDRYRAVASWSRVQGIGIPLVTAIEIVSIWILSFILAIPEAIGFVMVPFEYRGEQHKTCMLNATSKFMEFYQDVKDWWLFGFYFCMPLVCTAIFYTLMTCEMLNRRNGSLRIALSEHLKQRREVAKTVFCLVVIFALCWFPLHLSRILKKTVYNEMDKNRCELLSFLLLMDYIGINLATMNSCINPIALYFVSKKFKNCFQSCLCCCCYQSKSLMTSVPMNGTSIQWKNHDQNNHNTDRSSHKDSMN

[1] = biological target: T2, Endothelin receptor type B (Homo sapiens, UniProt P24530); assay: Tested for antagonistic activity against Endothelin B receptor in the humans (CHO expressed).; type: functional
T2 sequence (P24530 whole entry): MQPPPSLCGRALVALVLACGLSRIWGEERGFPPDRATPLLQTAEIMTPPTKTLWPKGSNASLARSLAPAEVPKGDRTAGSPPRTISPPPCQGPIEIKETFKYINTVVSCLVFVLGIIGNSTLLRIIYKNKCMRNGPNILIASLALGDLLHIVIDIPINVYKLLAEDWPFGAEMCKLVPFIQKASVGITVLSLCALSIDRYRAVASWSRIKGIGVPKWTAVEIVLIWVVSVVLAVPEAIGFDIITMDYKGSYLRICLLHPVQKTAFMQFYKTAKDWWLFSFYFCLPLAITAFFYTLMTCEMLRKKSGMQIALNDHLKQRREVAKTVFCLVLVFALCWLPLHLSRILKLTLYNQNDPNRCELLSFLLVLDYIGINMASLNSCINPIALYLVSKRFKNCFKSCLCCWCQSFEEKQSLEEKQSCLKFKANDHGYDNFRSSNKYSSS
In short: (§1)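 Membranes from cultured CHO-K1 cells expressing cloned human ETB receptor, incubated with [125I]ET-3 alone or with increasing unlabelled ligand concentrations, 37 °C, 2 h. Filtration separated bound from free ligand; gamma counting. Nonspecific binding measured with 100 nM unlabelled ET-3. One-site nonlinear least-squares fit of specific binding. IC50 from single competition experiments, triplicate points.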

[2] = biological target: T3, Endothelin receptor type B (Rattus norvegicus, UniProt P21451); assay: Tested for antagonistic activity against Endothelin B receptor in the rat cerebellum.; type: functional, tissue-based
T3 sequence (P21451 whole entry): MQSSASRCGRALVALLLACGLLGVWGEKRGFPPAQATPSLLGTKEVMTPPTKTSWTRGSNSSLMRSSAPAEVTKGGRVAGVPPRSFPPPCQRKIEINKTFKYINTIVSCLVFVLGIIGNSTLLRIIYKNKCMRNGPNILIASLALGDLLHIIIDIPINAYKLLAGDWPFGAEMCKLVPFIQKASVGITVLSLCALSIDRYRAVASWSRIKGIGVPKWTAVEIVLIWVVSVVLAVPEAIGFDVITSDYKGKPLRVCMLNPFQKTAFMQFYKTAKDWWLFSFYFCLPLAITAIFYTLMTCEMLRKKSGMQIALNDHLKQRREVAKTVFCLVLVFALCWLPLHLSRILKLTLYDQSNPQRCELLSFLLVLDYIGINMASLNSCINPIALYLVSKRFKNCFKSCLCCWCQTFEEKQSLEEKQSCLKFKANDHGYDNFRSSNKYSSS

[3] = biological target: T2, Endothelin receptor type B; assay: Tested for antagonistic activity against Endothelin B receptor in human (CHO expressed).; type: functional; in short: as §1

| IC50 (Endothelin-1 receptor) [nM] | IC50 [1] [nM] | IC50 [2] [nM] | IC50 [3] [nM] | SMILES |
| --- | --- | --- | --- | --- |
| 51 | 390 | 4500 |  | COc1ccc(C2(O)OC(=O)C(c3ccc4c(c3)OCO4)=C2Cc2ccc(C)cc2)cc1 (stereo unspecified) |
| 12 | 1750 |  |  | COc1ccc(C2(O)OC(=O)C(c3ccc4c(c3)OCO4)=C2Cc2ccccc2)cc1C (stereo unspecified) |
|  | > 2500 |  |  | COc1ccc(CC2=C(c3ccc(Cl)cc3)C(=O)OC2(O)c2ccc(OC)cc2)cc1 (stereo unspecified) |
|  | > 2500 |  |  | COc1ccc(C2(O)OC(=O)C(c3ccc4c(c3)OCO4)=C2Cc2ccc(Cl)cc2)cc1 (stereo unspecified) |
|  | > 2500 |  |  | COc1ccc(CC2=C(c3ccccc3)C(=O)OC2(O)c2ccc(OC)cc2)cc1 (stereo unspecified) |
| 2.4 | 1140 |  |  | COc1ccc(C2(O)OC(=O)C(c3ccc4c(c3)OCO4)=C2Cc2ccc(OC)c(C)c2)cc1 (stereo unspecified) |
|  | > 2700 |  |  | COc1ccc(CC2=C(c3ccc(C)cc3)C(=O)OC2(O)c2ccc(OC)cc2)cc1 (stereo unspecified) |
| 170 | > 2500 |  |  | COc1ccc(CC2=C(c3ccc(Cl)c(Cl)c3)C(=O)OC2(O)c2ccc(OC)cc2)cc1 (stereo unspecified) |
|  | 1550 |  |  | COc1ccc(CC2=C(c3ccc4c(c3)OCO4)C(=O)OC2(O)c2ccc(OC)cc2)cc1 (stereo unspecified) |
|  |  | 22000 | 30000 | O=C1OC(O)(c2ccccc2)C(Cc2ccccc2)=C1c1ccc2c(c1)OCO2 (stereo unspecified) |
|  | > 2500 |  |  | COc1ccc(CC2=C(c3ccc(OC)cc3)C(=O)OC2(O)c2ccc(OC)cc2)cc1 (stereo unspecified) |
|  | 27000 | 5200 |  | O=C1OC(O)(c2ccc(Cl)cc2)C(Cc2ccccc2)=C1c1ccc2c(c1)OCO2 (stereo unspecified) |
|  |  | 4500 | > 25000 | Cc1ccc(C2(O)OC(=O)C(c3ccc4c(c3)OCO4)=C2Cc2ccccc2)cc1 (stereo unspecified) |
|  | > 25000 |  |  | O=C1OC(O)(c2ccc(Cl)c(Cl)c2)C(Cc2ccccc2)=C1c1ccc2c(c1)OCO2 (stereo unspecified) |
|  |  | 500 | 4550 | COc1ccc(C2(O)OC(=O)C(c3ccc4c(c3)OCO4)=C2Cc2ccccc2)cc1 (stereo unspecified) [PD-155080] |
| 0.31 | 417 |  |  | COc1ccc(C(=O)/C(Cc2cc(OC)c(OC)c(OC)c2)=C(\C(=O)O)c2ccc3c(c2)OCO3)cc1 [PD-156707 SODIUM] |
